Assay results from paper PMC3911823 (The FEBS journal, 2011).
Positions count from the first letter of the chain named.

How the values were obtained:
P450 2B4 wild type = target: T1, P450 2B4 wild type (Oryctolagus cuniculus, UniProt P00178); assay: Inhibition of 7-EFC O-deethylation by imidazole inhibitors; format: biochemical, rabbit (Oryctolagus cuniculus)
T1 sequence (P00178 with tags, fused parts or gaps limits assumed): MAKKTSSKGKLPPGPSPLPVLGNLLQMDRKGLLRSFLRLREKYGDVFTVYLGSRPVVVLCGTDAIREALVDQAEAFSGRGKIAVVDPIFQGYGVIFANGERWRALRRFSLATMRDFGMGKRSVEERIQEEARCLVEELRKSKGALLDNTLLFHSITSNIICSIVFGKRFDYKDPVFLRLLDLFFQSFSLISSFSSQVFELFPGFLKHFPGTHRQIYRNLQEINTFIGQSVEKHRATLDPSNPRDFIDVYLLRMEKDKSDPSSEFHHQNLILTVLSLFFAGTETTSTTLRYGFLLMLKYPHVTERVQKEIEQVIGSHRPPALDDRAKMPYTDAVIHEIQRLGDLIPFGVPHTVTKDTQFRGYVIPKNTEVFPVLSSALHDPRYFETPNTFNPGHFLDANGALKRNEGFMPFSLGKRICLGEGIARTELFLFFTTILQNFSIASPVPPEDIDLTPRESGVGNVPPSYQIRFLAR

P450 2B4 H172F = target: T2, P450 2B4 H172F (Oryctolagus cuniculus, UniProt P00178, H172F); assay: Spectral binding titration of imidazole ligands; parameters: species or system rabbit (Oryctolagus cuniculus); conditions: 2B4 H172F versus wild type
T2 sequence (P00178 with tags, fused parts or gaps H172F limits assumed): T1 sequence (P00178 with tags, fused parts or gaps limits assumed) with H153F
Outline: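 Protein was the His-tagged 2B4dH construct (single mutants or wild type), expressed in TOPP3 cells and Ni-NTA purified. Spectra 350–700 nm recorded after serial 5 μl additions of 100 μM 4-CPI or bifonazole. Ks came from a tight-binding equation fit, and the 4-CPI/bifonazole Ks ratio was calculated.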

P450 2B4 H172Q = target: T3, P450 2B4 H172Q (Oryctolagus cuniculus, UniProt P00178, H172Q); format: biochemical, rabbit (Oryctolagus cuniculus)
T3 sequence (P00178 with tags, fused parts or gaps H172Q limits assumed): T1 sequence (P00178 with tags, fused parts or gaps limits assumed) with H153Q

For `Clc1ccc(-c2c[nH]cn2)cc1` [4-CPI, 4-(4-chlorophenyl)imidazole], the IC50 (P450 2B4 wild type) was 40 nM, the “Ratio 4-CPI IC50/Bifonazole IC50” value (P450 2B4 wild type; 2B4 WT, 50 μM 7-EFC as substrate) was 0.04 and the “change in the ratio of 4-CPI Ks to bifonazole Ks” value (P450 2B4 H172F) was “greater than 9 fold”.

`O=c1ccc2nc3ccc(OCc4ccccc4)cc3oc-2c1` [7-BR, 7-benzyloxyresorufin] was tested, and the “decrease (change) in kcat versus wild type” value (P450 2B4 H172Q) was ~ 15 fold, the kcat (P450 2B4 H172Q) was 0.0083 ± 0.0017 s⁻¹ and the kcat/S50 (P450 2B4 H172Q) was 0.06. The S50 (P450 2B4 H172Q; Hill equation) was 8.2 ± 1.0 µM.
